This is a sample that favours compounds with a hit; in the whole collection about 3.6% have one here.
PolyA inhibitor: blocks polyadenylation in yeast reporter cells; S. cerevisiae SKY197-pL101 polyadenylation reporter, beta-gal luminescence; efflux-impaired pdr1/pdr3 knockout yeast; score 100 = 6 SD above DMSO; activity score, % at 12 µM; 300,000 compounds, 0.02% hits;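 active = lowest replicate activity score at least 50, where 100 means six control SD above control mean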;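 also: yeast exposed to compound for 9 h at 30 °C; higher score means more reporter readthrough which indicates perturbed polyadenylation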
Hsp70 act: transcriptional activators of Hsp70 | HeLa Hsp70 promoter luciferase reporter, luminescence; scaled: vehicle 0, proteasome-inhibitor control 100% | AID 1203 | activation, % at 10 µM | 200,000 compounds, 0.04% hits;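 active = activation above the mean across all tested compounds plus 3 SD, cutoff set per campaign, cut at about 5.5% in these data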;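 also: 100% = MG132 at 30 µM as the positive control and 0% = DMSO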
PERK inh: inhibitors of human PERK kinase; Q9NZJ5; AID 1416; 220,000 compounds, 0.17% hits; inhibition, % at 5.6 µM; CHO PERK-DD fusion, SEAP luminescence translation reporter;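 active = inhibition above the mean inhibition of all tested compounds plus 3 SD, set separately per screening campaign, cut at about 2.9% in these data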;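 also: PERK kinase domain activated by AP20187 dimerizer at 100 nM; 0% = DMSO with dimerizer and 100% = rapamycin at 8.4 µM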
HSF1 inh: HSF1 inhibition. NIH3T3-HGL HSE-luciferase, MG132-induced, luminescence 8 h; hits give low values. activity change, negative = inhibition, % at 7.5 µM (by protocol). AID 2098. 300,000 compounds, 0.77% hits;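 active = more than half of replicate wells show activity change below -50%, luminescence cut by over half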;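 also: luciferase reports HSF-1 transcriptional activity via heat shock element; 0% = median of DMSO wells and -100% = zero luminescence signal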
AHR activator: activates the human aryl hydrocarbon receptor; AHR-responsive luciferase reporter cells, luminescence; activation, % at 5 µM; 320,000 compounds, 2.5% hits; AID 2796; P35869; in the data active = activation above about 47%;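 also: 0% = vehicle wells and 100% = reference agonist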
STAT3 act: activators of IL-6 induced STAT3 signaling; U3A cells, IL-6 STAT3-luciferase reporter, luminescence; 100% = signal with IL-6 EC80 alone; 190,000 compounds, 0.91% hits; activation (% of control), % at 5.6 µM;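 active = activation above the screen-wide mean of compound activation plus 3 SD, cut at about 130% in these data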;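 also: 0% = background luminescence of wells with medium and substrate only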
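Test system: human U3A cells carrying STAT3-luciferase construct; control set: IL-6-only wells as 100% reference; timing: compound pre-incubation 1 h before IL-6, then 6 h stimulation at 37 °C; also added: IL-6 stimulus at 33 ng/mL final; evaluation: % activation versus median of IL-6-stimulated wells; detection: reporter luminescence signal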
AHR act cf: confirmation of human aryl hydrocarbon receptor activators; shares compounds with AHR activator; activation, % at 9 µM; human cells, AHR-responsive luciferase reporter, luminescence; 2,300 compounds, 87% hits; AID 2845; in the data active = activation above about 49%;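 also: HepG2 hepatoma cells carrying a DRE-driven firefly luciferase reporter; 0% = vehicle wells and 100% = reference agonist wells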
PXR counter: PXR activation, counter-screen for AHR activators; 2,300 compounds, 88% hits; cell-based PXR reporter, luciferase luminescence; activation, % at 11.6 µM; AID 434939; shares compounds with AHR activator; in the data active = activation above about 11%;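 also: human hepatoma DPX-2 cells expressing full-length human PXR; 0% = DMSO and 100% = reference agonist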
Active calls of the source: *; · = no result shown.

SMILES	PolyA inhibitor	Hsp70 act	PERK inh	HSF1 inh	AHR activator	STAT3 act	AHR act cf	PXR counter
COc1ccc(NC(=O)c2nc[nH]c2C(=O)NCCCCCNC(=O)OC(C)(C)C)cc1	·	·	·	·	133.5*	·	141.2*	29.6*
CC1CCN(c2ccccc2NC(=S)NC(=O)c2ccc(-c3cccc([N+](=O)[O-])c3)o2)CC1	8.2	-0.4	0.7	-3.8	1.2	101.3	·	·
CCn1c(/C=N/Nc2ccc(C(=O)O)cc2)nc2ccccc21	13.0	-0.1	0.8	-11.1	9.0	92.8	·	·
COc1cccc(-c2c(NC(=O)c3ccco3)oc3ccc(Cl)cc3c2=O)c1	1.6	·	·	-2.7	103.6*	·	84.4*	56.7*
Cc1nnc2c(-c3ccccc3)nc3ccccc3n12	-8.2	-0.5	0.9	-0.3	89.1*	90.8	109.2*	13.0*
O=C(/C=C/c1ccc(Cl)c([N+](=O)[O-])c1)Nc1ccc(N2CCCC2)cc1	-4.4	-0.3	0.2	-1.4	84.0*	105.1	95.3*	18.0*
Cc1ccc(-c2nc3ccccn3c2NCc2ccc3c(c2)OCO3)cc1	-11.8	-0.1	-0.7	16.2	108.8*	105.4	78.9*	84.5*
O=c1nc2sc3ccccc3n2c(=O)n1-c1cccc(Cl)c1	3.3	0.3	1.2	15.8	80.8*	117.9	115.0*	33.2*
N#Cc1cccc2c1-c1ccccc1/C2=N/NC(N)=S	-16.1	·	·	-3.2	139.2*	·	117.0*	44.5*
O=C(COC(=O)[C@@H]1CCCN1C(=O)c1cccs1)Nc1ccc(Br)cc1	·	·	·	·	0.7	·	·	·
O=C(Nc1ccc2c(c1)OCCO2)c1cc2sccc2n1Cc1ccccc1	-32.9	0.1	-0.1	-11.1	26.4	79.4	·	·
Cc1cc(C)cc(NC(=O)c2c(C)nc3ccccn23)c1	-9.8	-0.5	-0.1	13.7	11.6	99.4	·	·
Cc1cccc(C)c1NC(=O)CNC(=O)Cc1c[nH]c2ccccc12	-7.9	·	·	-0.3	6.4	·	·	·
CC(=O)Nc1cc(-c2nn3c(C)nnc3s2)ccc1C	-15.8	-0.4	1.2	-6.5	99.0*	105.9	88.6*	11.1*
CCOc1ccc(NC(=S)C(C#N)=C2N(C)c3ccccc3N2C)cc1	-6.4	0.0	1.2	-1.5	2.9	103.2	·	·
COc1cccc(NC(=O)CCC(=O)Nc2ccc3nc(N4CCOCC4)cc(C)c3c2)c1	0.2	·	·	19.0	28.0	·	·	·
CCn1nc(NC(=O)c2ccncc2)c2cc3ccc(C)cc3nc21	16.2	-0.5	-0.3	-4.8	11.7	90.0	·	·
Fc1cccc(F)c1/C=N/Nc1ccccn1	-11.8	0.1	0.8	32.6	36.2	127.6	·	·
Cc1[nH]c2ccccc2c1/C=C/c1nc2ccccc2c(=O)[nH]1	12.7	·	-1.1	29.9	166.0*	·	91.2*	54.7*
Cn1c(=O)c2c(nc(N/N=C3\CCCc4ccccc43)n2Cc2ccc(F)cc2)n(C)c1=O	-0.7	-0.3	0.0	3.1	94.7*	94.8	88.8*	40.3*
Cc1cc(C)nc(N2CCCC(C(=O)Nc3cccc(Cl)c3)C2)n1 (stereo unspecified)	-0.8	·	·	11.7	5.5	·	·	·
COc1ccc(C(=O)Nc2ccc3ccccc3c2)c(OC)c1	-7.7	·	·	4.6	84.6*	·	96.5*	9.1
Cc1ccc(C)c(NC(=O)C(Sc2nc3ccc(C)cc3[nH]2)c2ccccc2)c1 (stereo unspecified)	-25.1	-0.4	0.1	-7.3	43.1	105.0	·	·
Brc1ccc(-c2ccc(/C=N/Nc3nc4ccccc4[nH]3)o2)cc1	-17.5	0.0	-0.5	203.5	98.4*	112.4	121.4*	12.4*
CC1CCN(c2ccc(NC(=S)NC(=O)c3ccc(-c4cccc([N+](=O)[O-])c4)o3)cc2)CC1	-8.7	-0.5	0.8	8.5	82.1*	93.2	27.5	14.7*
SMILES	PolyA inhibitor	Hsp70 act	PERK inh	HSF1 inh	AHR activator	STAT3 act	AHR act cf	PXR counter
Cc1ccc(-c2nc3nc4ccccc4nc3n2Cc2ccco2)cc1	-2.0	-0.2	-0.1	14.5	32.6	75.0	·	·
O=C(NC1CCC(O)CC1)c1cccc2cccnc12 (stereo unspecified)	-14.6	·	·	-2.0	0.6	·	·	·
[O-]/[N+](=C\c1ccncc1)c1ccc(Br)cc1	-10.6	-0.4	-0.3	78.4	123.1*	101.1	130.4*	16.3*
C=CCOc1ccc(C2NC(=S)NC3=C2CCc2ccccc23)cc1 (stereo unspecified)	0.4	·	1.2	-6.8	-0.5	·	·	·
CCOC(=O)c1cc2c(ccc3nc(C)c(C)c32)[nH]c1C	-3.2	·	·	5.0	8.4	·	·	·
Cc1nc(SCC(=O)N(C)Cc2ccco2)c2c(C)c(C)sc2n1	-18.5	-0.1	-2.0	-0.8	91.7*	89.4	55.5*	181.7*
COc1ccc(N2N=NN(C(C)C)C2=C(Cl)c2nnnn2-c2ccc(OC)cc2)cc1	·	·	·	-24.3	·	·	·	·
CC(=O)NC(=S)Nc1cccc2ccc(C)nc12	-6.6	·	-0.5	0.3	13.2	·	·	·
COc1ccc(CCNS(=O)(=O)c2ccc(-c3ccc(=O)[nH]n3)o2)cc1OC	7.5	·	·	-1.9	4.5	·	·	·
O=c1c2ccccc2nc2n1CCc1c-2[nH]c2ccccc12	·	·	·	·	98.9*	·	222.8*	19.6*
COc1cccc(-n2cc(-c3ccc(F)cc3)[nH]c2=S)c1	-5.7	·	·	-17.8	108.5*	·	12.4	51.9*
COc1ccc(OCc2nnc(SCC(=O)Nc3ccccc3F)o2)cc1	-18.4	·	·	1.6	0.6	·	·	·
COc1ccc(OC)c2nc(-c3ccc4c(c3)OCO4)ccc12	-11.1	·	·	27.5	116.7*	·	124.9*	45.8*
CC(=O)c1c(C)[nH]c(C(=O)Nc2ccc(F)cc2F)c1C	-9.8	·	·	0.7	97.8*	·	131.0*	37.7*
CC1CCCC/C1=N\NC(=S)Nc1cccnc1 (stereo unspecified)	13.3	-0.3	0.6	5.9	113.3*	97.2	73.5*	12.0*
CCOC(=O)c1c(NC(=O)COC(=O)c2ccccn2)sc(C(=O)N(C)C)c1C	11.8	·	·	-9.0	12.9	·	·	·
Cc1nc2oc3ccccc3c(=O)c2c(=O)n1Cc1ccccc1	9.3	0.1	-0.9	-2.3	-6.5	108.3	·	·
CCN1CCN(c2ncnc3sc(C(=O)Nc4ccccc4F)c(C)c23)CC1	6.3	-0.3	-1.2	6.5	128.3*	102.3	75.3*	23.4*
COc1cccc2sc(Nc3nc(-c4ccccn4)cs3)nc12	19.6	4.7	0.7	100.1	39.5	128.0	·	·
CCOC(=O)CSc1c(-c2ccc(Cl)cc2)[nH]c2ccccc12	-38.6	-0.6	-0.1	-8.0	92.6*	119.3	60.9*	9.2
CN=c1scc(C)n1/N=C/c1cc(Br)c(O)c(Br)c1	-77.4	-0.2	0.4	7.2	117.6*	90.5	109.7*	13.8*

Bioassay records: PubChem BioAssay, several laboratories
